Data reported in ChEMBL document CHEMBL4043077, “Revisiting Previously Investigated Plants: A Molecular Networking-Based Study of Geissospermum laeve” (J Nat Prod, 2017).
The source made the active and inactive calls. The rule behind the calls is not given here.

Legend:
Leishmania donovani [1] = assay: Antiparasitic activity against Leishmania donovani LV9 […] amastigotes infected in mouse RAW264.7 cells assessed induction of parasite cell morphological alteration at 50 uM incubated for 72 hrs by microscopy; assay type: functional, cell-based
Outline: (§1)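 RAW 264.7 macrophages infected with L. donovani LV9 amastigotes were incubated with compound for 72 h, then examined under the microscope for morphological alteration of the infected cells.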

Leishmania donovani [2] = assay: Antiparasitic activity against Leishmania donovani LV9 […] amastigotes infected in mouse RAW264.7 cells incubated for 48 hrs by Sybr Green I dye based assay; assay type: functional, cell-based; settings: LV9, RAW264.7, 48 h
Outline: (§2)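 Mean ± standard error of three independent in vitro experiments. Reference drugs: miltefosine for L. donovani LV9, tested on axenic amastigotes and on amastigotes inside RAW 264.7 macrophages; paclitaxel for MRC-5, a human fetal lung fibroblast line.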

Leishmania donovani [3] = assay: Antiparasitic activity against Leishmania donovani LV9 axenic amastigotes incubated for 72 hrs by resazurin dye based assay; assay type: functional; settings: LV9, 72 h; outline: as §2
MRC5 = assay: Cytotoxic activity against human MRC5 cells incubated for 72 hrs by resazurin dye based spectrophotometry; assay type: cell-based; settings: MRC5, 72 h; outline: as §2
Plasmodium falciparum = assay: Antiparasitic activity against chloroquine-resistant Plasmodium falciparum FcB1/Columbia infected in human erythrocytes assessed as reduction in [3H]-hypoxanthine incorporation incubated for 24 hrs assay by liquid scintillation spectrometry; assay type: functional, cell-based
Outline: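 In vitro test of purified alkaloids against the FcB1 strain. Values are the mean ± standard error of three independent experiments.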

Leishmania donovani [4] = assay: Antiparasitic activity against Leishmania donovani LV9 […] amastigotes infected in mouse RAW264.7 cells assessed induction of parasite cell morphological alteration at 6.25 uM incubated for 72 hrs by microscopy; assay type: functional, cell-based; outline: as §1
Leishmania donovani [5] = assay: Antiparasitic activity against Leishmania donovani LV9 […] amastigotes infected in mouse RAW264.7 cells assessed induction of parasite cell morphological alteration at 100 uM incubated for 72 hrs by microscopy; assay type: functional, cell-based; outline: as §1
Leishmania donovani [6] = assay: Antiparasitic activity against Leishmania donovani LV9 […] amastigotes infected in mouse RAW264.7 cells assessed induction of parasite cell morphological alteration at 12.5 uM incubated for 72 hrs by microscopy; assay type: functional, cell-based; outline: as §1

In the case of `C/C=C1/C[n+]2ccc3c([nH]c4ccccc43)c2C[C@@H]1[C@@H](C(=O)OC)[C@@H]1OC[C@H]2[C@H]3C[C@@H]4N(CC[C@@]45c4ccccc4N1[C@@H]25)C[C@H]3CC`, the Activity (Leishmania donovani [1]) is reported as “Active”, the IC50 (Leishmania donovani [2]) is reported as 57.8 µM and the IC50 (Leishmania donovani [3]) is reported as 51.8 µM. It also gave an IC50 (MRC5) of 3 µM and an IC50 (Plasmodium falciparum) of 2.9 µM.
`C/C=C1\C[C@H]2[C@@H]([C@@H]3OC[C@H]4[C@H]5C[C@@H]6N(CC[C@@]67c6ccccc6N3[C@@H]47)C[C@H]5CC)[C@@H]3Cc4c([nH]c5ccccc45)[C@H]2N3C1` was tested, and the IC50 (Leishmania donovani [2]) was 4.5 µM, the IC50 (Leishmania donovani [3]) was 9.4 µM and the IC50 (MRC5) was 0.022 µM. The IC50 (Plasmodium falciparum) was 1.9 µM and the Activity (Leishmania donovani [4]) was “Active”.
In the case of `CCC1=C(CC(=O)OC)[C@@](O)(c2nccc3c2[nH]c2ccccc23)OC1=O`, the IC50 (Leishmania donovani [2]) is reported as 25.7 µM, the IC50 (Leishmania donovani [3]) is reported as > 100 µM and the IC50 (MRC5) is reported as > 50 µM. The Activity (Leishmania donovani [5]) was “inactive” and the IC50 (Plasmodium falciparum) was 74.2 µM.
In the case of `CCC1=C(CC(=O)OC)[C@@](OC)(c2nccc3c2[nH]c2ccccc23)OC1=O`, the IC50 (Leishmania donovani [2]) is reported as 59.6 µM, the IC50 (Leishmania donovani [3]) is reported as > 100 µM and the IC50 (MRC5) is reported as > 50 µM. The Activity (Leishmania donovani [5]) was “inactive” and the IC50 (Plasmodium falciparum) was 56 µM.
With `CCCCCCCCCCCCCCCCOP(=O)([O-])OCC[N+](C)(C)C` [MILTEFOSINE] the IC50 (Leishmania donovani [2]) was 5.2 µM, the Activity (Leishmania donovani [6]) was “Active” and the IC50 (Leishmania donovani [3]) was 1.4 µM.
`CC[C@@]12CCCN3C(=O)C=C(c4ccccc4NC(=O)CC1)[C@]32O` was tested, and the IC50 (Leishmania donovani [2]) was 25 µM, the IC50 (Leishmania donovani [3]) was > 100 µM and the IC50 (MRC5) was > 50 µM. For the same compound, the Activity (Leishmania donovani [5]) was “inactive” and the IC50 (Plasmodium falciparum) was > 100 µM.
`CC(=O)O[C@H]1C(=O)[C@@]2(C)[C@H]([C@H](OC(=O)c3ccccc3)[C@]3(O)C[C@H](OC(=O)[C@H](O)[C@@H](NC(=O)c4ccccc4)c4ccccc4)C(C)=C1C3(C)C)[C@]1(OC(C)=O)CO[C@@H]1C[C@@H]2O` [PACLITAXEL] gave an IC50 (MRC5) of 0.00052 µM.
